Measurements gathered from unrelated publications.
Protocols differ between the studies behind these lines.
Target: Serine/threonine-protein kinase A-Raf (ARAF, Homo sapiens, UniProt P10398)
One construct used (P10398 1-606): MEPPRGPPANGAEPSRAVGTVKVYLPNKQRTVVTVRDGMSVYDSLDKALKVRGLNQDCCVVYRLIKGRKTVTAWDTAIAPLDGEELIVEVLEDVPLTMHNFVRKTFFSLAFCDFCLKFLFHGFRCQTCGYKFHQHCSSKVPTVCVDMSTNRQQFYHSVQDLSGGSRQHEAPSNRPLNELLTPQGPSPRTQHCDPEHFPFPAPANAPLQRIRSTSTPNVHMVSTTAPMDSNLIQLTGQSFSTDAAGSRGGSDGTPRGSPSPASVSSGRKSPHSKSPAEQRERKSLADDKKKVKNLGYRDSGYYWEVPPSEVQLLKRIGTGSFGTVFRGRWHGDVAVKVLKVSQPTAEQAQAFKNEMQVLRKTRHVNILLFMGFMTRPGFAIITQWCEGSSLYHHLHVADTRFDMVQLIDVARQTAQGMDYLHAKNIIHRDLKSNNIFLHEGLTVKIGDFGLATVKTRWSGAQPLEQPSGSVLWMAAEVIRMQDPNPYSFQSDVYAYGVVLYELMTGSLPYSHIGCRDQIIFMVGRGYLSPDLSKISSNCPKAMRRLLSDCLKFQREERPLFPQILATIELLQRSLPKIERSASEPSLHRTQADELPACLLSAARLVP

O=C1NC(=O)c2cc(Nc3ccc(F)cc3)c(Nc3ccc(F)cc3)cc21 — remaining signal (cell-free assay; 0.5 µM): 90.7%
CCN1CCN(Cc2ccc(NC(=O)c3ccc(C)c(/C=C/c4cnc5[nH]ccc5c4OC)c3)cc2C(F)(F)F)CC1 — inhibition (target engagement in cells, inhibitor, chemoproteomics; A-375; 0.5 µM): -68.8%
O=C(Nc1cnn(-c2csc(C(=O)NC3COC3)c2)c1)Nc1c(F)cccc1Cl — remaining activity (enzyme activity, inhibitor; 5 µM): 94.4%
COc1cc(Cl)c(C(=O)N[C@@H](CN[C@H]2CC[C@@H](N)CC2)Cc2ccc(C#N)cc2)cc1-c1ccc(CN[C@H](C)c2ccc(C)cc2)o1 — remaining activity (enzyme activity, inhibitor; 1 µM): 101%
CNC(=O)c1cc(Oc2ccc(NC(=O)Nc3ccc(Cl)c(C(F)(F)F)c3)cc2)ccn1 — remaining signal (cell-free assay; 0.5 µM): 7.04%
CC(C)(O)[C@H]1CC[C@H](Nc2ccc3ncc(-c4cccc(C(F)(F)F)c4)n3n2)CC1 — remaining activity (enzyme activity, inhibitor; 1 µM): 96.9%
Cc1cc(NC(=O)c2cccc3cc(-c4cccc5[nH]nc(N)c45)ccc23)ccc1F — activity vs control (enzyme activity, inhibitor; 0.1 µM): 98%
CN1CC(Oc2cnc(C#N)cc2-c2ccn3nc(NC(=O)C4CC4)cc3c2)C1 — inhibition (enzyme activity, inhibitor; 1 µM): 1%
CCCCNc1ncc2c(-c3ccc(F)cc3)nn(C[C@H]3CC[C@H](N)CC3)c2n1 — inhibition (target engagement in cells, inhibitor, chemoproteomics; 20 mM): 32.9%
CCN1CCN(Cc2ccc(NC(=O)c3ccc(C)c(Oc4ccnc5[nH]ccc45)c3)cc2C(F)(F)F)CC1 — inhibition (target engagement in cells, inhibitor, chemoproteomics; A-375; 5 µM): -85.6%
COc1cccc2c(NCc3ccccc3)nc(-n3c(N)nc4ccccc43)nc12 — inhibition (target engagement in cells, inhibitor, chemoproteomics; 20 mM): -7.3%
Cc1sc(C(=O)NC2COC2)cc1-n1cc(NC(=O)Nc2c(F)cccc2Cl)cn1 — remaining activity (enzyme activity, inhibitor; 10 µM): 84.1%
